Measurements pooled from the literature.
Protocols differ between the studies behind these lines.
Target: Tyrosine-protein kinase HCK (HCK, Homo sapiens, UniProt P08631)

CNC(=O)c1ccc(Nc2ncc(C(F)(F)F)c(NCc3nccnc3N(C)S(C)(=O)=O)n2)cc1  remaining binding (cell-free assay; competition with immobilised ligand; 0.1 µM): 100%
CC(C)(O)[C@H]1CC[C@H](Nc2ccc3ncc(-c4cccc(C(F)(F)F)c4)n3n2)CC1  remaining activity (enzyme activity; inhibitor; 1 µM): 40.5%
Cc1ccc(NC(=O)c2ccc(C)c(C(F)(F)F)c2)cc1C#Cc1nn(C2CCC(O)CC2)c2ncnc(N)c12 (stereo not drawn)  remaining activity (enzyme activity; inhibitor; 10 µM): -1%
O=S(=O)(NC1CCC(c2cc(F)ccc2F)(S(=O)(=O)c2ccc(Cl)cc2)CC1)C(F)(F)F (stereo not drawn)  remaining binding (cell-free assay; competition with immobilised ligand; 1 µM): 85%
CCN(CC)CCNC(=O)c1c(C)[nH]c(/C=C2\C(=O)Nc3ccc(F)cc32)c1C  inhibition (enzyme activity; inhibitor; 0.3 µM): 22%
CCCOc1ccc([C@@H]2[C@@H](C(=O)O)[C@H](c3ccc4c(c3)OCO4)CN2CC(=O)Nc2c(CC)cccc2CC)cc1  remaining binding (cell-free assay; competition with immobilised ligand; 1 µM): 92%
Nc1ncnc2occ(-c3ccc(NC(=O)Nc4cc(C(F)(F)F)ccc4F)cc3)c12  remaining signal (cell-free assay; 20 µM): 0.2%
Cc1ccc(NC(=O)c2ccc(CN3CCN(C)CC3)cc2)cc1Nc1nccc(-c2cncc(-c3oncc3C)c2)n1  remaining activity (enzyme activity; inhibitor; 0.5 µM): ≤ 50%
COc1cc(Cl)c(C(=O)N[C@@H](CN[C@H]2CC[C@@H](N)CC2)Cc2ccc(C#N)cc2)cc1-c1ccc(CN[C@H](C)c2ccc(C)cc2)o1  remaining activity (enzyme activity; inhibitor; 1 µM): 99%
COc1ccc2c(c1)O[C@H](c1ccc(OC)c(OC)c1)C[C@@H]2NC(=O)C1(c2ccc3c(c2)OC(F)(F)O3)CC1  remaining binding (cell-free assay; competition with immobilised ligand; 1 µM): 100%
CNC(=O)c1cc(Oc2ccc(NC(=O)Nc3ccc(Cl)c(C(F)(F)F)c3)cc2)ccn1  remaining signal (cell-free assay; 0.5 µM): 90.3%
CN(C)C1CCN(CC#Cc2nn(C3CCCC3)c3nc(NCc4ccccc4)ncc23)C1 (stereo not drawn)  inhibition (enzyme activity; inhibitor; FRET; 1 µM): 2%
Cc1ccc(Nc2nccc(N(C)c3ccc4c(C)n(C)nc4c3)n2)cc1S(N)(=O)=O  inhibition (enzyme activity; inhibitor; 10 µM): 90%
CNC(=O)c1cc2c(Oc3ccc(NC(=O)C4(C(=O)Nc5ccc(F)cc5)CC4)cc3)ccnc2cc1OC  inhibition (enzyme activity; inhibitor; radiometric; 1 µM): 98%
NS(=O)(=O)c1cc(NC(=O)C2(c3ccccc3Cl)CC2)ccc1Oc1cccc(Cl)c1  remaining binding (cell-free assay; competition with immobilised ligand; 1 µM): 89%
O=C(Nc1cnn(-c2csc(C(=O)NC3COC3)c2)c1)Nc1ccccc1Cl  remaining activity (enzyme activity; inhibitor; 5 µM): 94%
COc1cc(Nc2c(C#N)cnc3cc(OCCCN4CCN(C)CC4)c(OC)cc23)c(Cl)cc1Cl  remaining signal (cell-free assay; 0.5 µM): 11.9%
Cc1cc(NC(=O)c2cccc(S(F)(F)(F)(F)F)c2)cc(-n2ccn3nc(-c4cccnc4)cc23)c1  remaining binding (cell-free assay; competition with immobilised ligand; 1 µM): 98.7%
CC(C)(C)c1nc2c(s1)c1nc(N)ncc1c1ccc(NS(=O)(=O)c3c(F)cccc3F)c(F)c12  remaining activity (enzyme activity; inhibitor; radiometric; 1 µM): 82%
O=C(Nc1cccnn1)N1CC(C/C=C/c2cncc(Oc3ccc(C(F)(F)F)cn3)n2)C1  remaining binding (cell-free assay; competition with immobilised ligand; 1 µM): 100%
CS(=O)(=O)CCNCc1ccc(-c2ccc3ncnc(Nc4ccc(OCc5cccc(F)c5)c(Cl)c4)c3c2)o1  remaining signal (cell-free assay; 0.5 µM): 86.5%
COc1cc2ncnc(Nc3ccc(Oc4ccccc4)cc3C)c2cc1OC  inhibition (enzyme activity; inhibitor; 1 µM): 91%
COc1cc2c(N3CCN(C(=O)Nc4ccc(OC(C)C)cc4)CC3)ncnc2cc1OCCCN1CCCCC1  remaining signal (cell-free assay; 0.5 µM): 93.2%
Cc1c(NC(=O)c2cc(C(N)=O)nc3cc(F)ccc23)c(C(F)(F)F)nn1Cc1ccc(C#N)cc1  remaining binding (cell-free assay; competition with immobilised ligand; 1 µM): 69%
